ChEMBL document CHEMBL4842314, “Synthesis and SAR evaluation of coumarin derivatives as potent cannabinoid receptor agonists” (Eur J Med Chem, 2021)

Experiments:
Cannabinoid receptor 1 [1] = target: T1, Cannabinoid receptor 1 (Homo sapiens, UniProt P21554); assay: Displacement of [3H]-CP55940 from human recombinant CB1 receptor expressed in CHO-K1 cell membrane at 1 uM measured after 3 hrs by scintillation spectrometry; format: cell membranes
Cannabinoid receptor 2 [2] = target: T2, Cannabinoid receptor 2 (Homo sapiens, UniProt P34972); assay: Displacement of [3H]-CP55940 from human recombinant CB2 receptor expressed in CHO-K1 cell membrane at 1 uM measured after 3 hrs by scintillation spectrometry; format: cell membranes
Cannabinoid receptor 1 [3] = target: T1, Cannabinoid receptor 1; assay: Displacement of [3H]-CP55940 from human recombinant CB1 receptor expressed in CHO-K1 cell membrane measured after 3 hrs by scintillation spectrometry; format: cell membranes
Cannabinoid receptor 2 [4] = target: T2, Cannabinoid receptor 2; assay: Displacement of [3H]-CP55940 from human recombinant CB2 receptor expressed in CHO-K1 cell membrane measured after 3 hrs by scintillation spectrometry; format: cell membranes
Cannabinoid receptor 2 [5] = target: T2, Cannabinoid receptor 2; assay: Agonist activity at human recombinant CB2 receptor expressed in CHO-K1 cell membrane assessed as increase in GTPgammaS binding at 1 uM pretreated for 30 mins followed by [35S]GTPgammaS addition for 90 mins by [35S]GTP-gammaS binding assay relative to CP55940; format: functional, cell membranes; conditions: filed as agonist, time 120.0 min
Outline: (§1)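 Membranes (5 μg) from PathHunter CHOK1 cells stably expressing hCB1 or hCB2 pre-incubated 30 min at room temperature with test ligand at 1 μM final, 1 μM GDP and 5 μg saponin in Tris-HCl pH 7.4, MgCl2, NaCl, EDTA, BSA, DTT. [35S]GTPγS (0.3 nM final) was then added for 90 min at 25 °C. Filtration on GF/B. Emax given relative to CP55,940 (100%), two experiments in duplicate.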

Cannabinoid receptor 2 [6] = target: T2, Cannabinoid receptor 2; assay: Agonist activity at human recombinant CB2 receptor expressed in CHO-K1 cell membrane assessed as increase in GTPgammaS binding pretreated for 30 mins followed by [35S]GTPgammaS addition for 90 mins by [35S]GTP-gammaS binding assay; format: functional, cell membranes
Outline: (§2)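 Concentration-response [35S]GTPγS binding on 5 μg hCB1 or hCB2 CHOK1 membranes. Ligand, 1 μM GDP and saponin pre-incubated 30 min at room temperature, then 0.3 nM [35S]GTPγS added for 90 min at 25 °C. Filtration read-out. Three experiments in duplicate.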

Cannabinoid receptor 1 [7] = target: T1, Cannabinoid receptor 1; assay: Agonist activity at human recombinant CB1 receptor expressed in CHO-K1 cell membrane assessed as increase in GTPgammaS binding at 1 uM pretreated for 30 mins followed by [35S]GTPgammaS addition for 90 mins by [35S]GTP-gammaS binding assay relative to CP55940; format: functional, cell membranes; conditions: time 120.0 min; outline: as §1
Cannabinoid receptor 1 [8] = target: T1, Cannabinoid receptor 1; assay: Agonist activity at human recombinant CB1 receptor expressed in CHO-K1 cell membrane assessed as increase in GTPgammaS binding pretreated for 30 mins followed by [35S]GTPgammaS addition for 90 mins by [35S]GTP-gammaS binding assay; format: functional, cell membranes; outline: as §2

T1 sequence (P21554 whole entry): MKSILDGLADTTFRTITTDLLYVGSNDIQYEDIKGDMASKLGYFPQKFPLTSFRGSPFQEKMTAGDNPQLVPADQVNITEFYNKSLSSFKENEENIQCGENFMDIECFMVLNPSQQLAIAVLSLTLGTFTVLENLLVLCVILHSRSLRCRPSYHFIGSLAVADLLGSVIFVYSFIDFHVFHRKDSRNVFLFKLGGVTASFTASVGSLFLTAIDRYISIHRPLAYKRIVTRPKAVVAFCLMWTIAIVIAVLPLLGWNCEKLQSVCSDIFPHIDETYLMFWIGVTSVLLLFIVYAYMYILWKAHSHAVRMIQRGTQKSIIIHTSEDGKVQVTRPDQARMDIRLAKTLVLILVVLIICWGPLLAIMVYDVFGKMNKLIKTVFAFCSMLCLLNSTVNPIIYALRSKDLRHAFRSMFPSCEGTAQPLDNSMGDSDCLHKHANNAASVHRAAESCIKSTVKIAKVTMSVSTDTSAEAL
T2 sequence (P34972 whole entry): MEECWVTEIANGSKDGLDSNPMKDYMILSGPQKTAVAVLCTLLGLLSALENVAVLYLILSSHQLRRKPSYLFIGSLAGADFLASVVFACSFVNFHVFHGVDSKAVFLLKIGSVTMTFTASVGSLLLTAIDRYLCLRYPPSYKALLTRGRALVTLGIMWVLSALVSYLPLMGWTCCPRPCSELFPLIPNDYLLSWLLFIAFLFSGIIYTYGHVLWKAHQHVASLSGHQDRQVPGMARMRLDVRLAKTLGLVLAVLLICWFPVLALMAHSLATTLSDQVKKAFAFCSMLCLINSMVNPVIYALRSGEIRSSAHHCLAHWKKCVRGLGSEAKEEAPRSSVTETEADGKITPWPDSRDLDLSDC

Compound | inhibition (Cannabinoid receptor 2 [2]; filed as agonist) [%] | Ki (Cannabinoid receptor 2 [4]; read-out: pKi (converted)) [nM] | inhibition (Cannabinoid receptor 2 [2]) [%] | Ki (Cannabinoid receptor 1 [3]; read-out: pKi (converted)) [nM] | inhibition (Cannabinoid receptor 1 [1]) [%] | other results
CCCCCCC(C)(C)c1cc(OC)c2cc(Cc3ccccc3OC)c(=O)oc2c1 | > 50 | – | – | – | – | inhibition (Cannabinoid receptor 1 [1]; filed as agonist): > 50%
CCCCC(C)(C)c1cc(OC)c2cc(Cc3ccccc3C)c(=O)oc2c1 | – | > 1000 | 32 | – | – | Ki (Cannabinoid receptor 1 [3]; read-out: Ki): 217 nM; inhibition (Cannabinoid receptor 1 [1]; filed as agonist): > 50%
CCCCc1cc2c(O)cc(C3(CCCC)CCCC3)cc2oc1=O | > 50 | – | – | 1000 | – | Ki (Cannabinoid receptor 2 [4]; read-out: Ki): 13.7 nM; inhibition (Cannabinoid receptor 1 [1]; filed as agonist): 50%; Emax (Cannabinoid receptor 2 [5]): 85%; EC50 (Cannabinoid receptor 2 [6]): 18 nM
CCCCC1(c2cc(OC)c3cc(-c4ccccc4OC)c(=O)oc3c2)CCCC1 | – | > 1000 | – | > 1000 | -10 | –
CCCCC1(c2cc(OC)c3cc(-c4ccc(C(F)(F)F)cc4)c(=O)oc3c2)CCCC1 | – | > 1000 | -4 | > 1000 | 3 | –
CCCCC1(c2cc(OC)c3cc(-c4ccccc4C)c(=O)oc3c2)CCCC1 | – | > 1000 | – | > 1000 | – | –
CCCCC1(c2cc(OC)c3cc(Cc4ccncc4)c(=O)oc3c2)CCCCC1 | – | > 1000 | 3 | > 1000 | 26 | –
CCCCC1(c2cc(O)c3cc(-c4ccccc4)c(=O)oc3c2)CCCC1 | – | > 1000 | – | > 1000 | – | –
CCCCC(C)(C)c1cc(O)c2cc(Cc3ccccc3O)c(=O)oc2c1 | – | > 1000 | 37 | > 1000 | 24 | –
CCCCC1(c2cc(OC)c3cc(C)c(=O)oc3c2)CCCC1 | – | > 1000 | 1 | > 1000 | 16 | –
CCCCC1(c2cc(OC)c3cc(C)c(=O)oc3c2)CCCCC1 | – | > 1000 | – | > 1000 | 9 | –
CCCCC1(c2cc(OC)c3cc(Cc4cccnc4)c(=O)oc3c2)CCCC1 | 40 | > 1000 | – | > 1000 | 29 | –
CCCCC1(c2cc(O)c3cc(-c4ccccc4O)c(=O)oc3c2)CCCC1 | – | > 1000 | -2 | > 1000 | – | –
CCCCC1(c2cc(OC)c3cc(Cc4cccnc4)c(=O)oc3c2)CCCCC1 | – | > 1000 | 11 | > 1000 | 6 | –
CCCCCc1cc(O)c2cc(Cc3cccnc3)c(=O)oc2c1 | – | > 1000 | – | > 1000 | – | –
CCCCCCC(C)(C)c1cc(OC)c2cc(Cc3ccccc3)c(=O)oc2c1 | > 50 | – | – | – | – | inhibition (Cannabinoid receptor 1 [1]; filed as agonist): > 50%
CCCCCc1cc(O)c2cc(Cc3ccncc3)c(=O)oc2c1 | – | > 1000 | -5 | > 1000 | – | –
CCCCC1(c2cc(O)c3cc(Cc4ccncc4)c(=O)oc3c2)CCCC1 | – | > 1000 | 21 | > 1000 | – | –
CCCCCCC(C)(C)c1cc(O)c2cc(Cc3ccccc3C)c(=O)oc2c1 | > 50 | – | – | > 1000 | – | Ki (Cannabinoid receptor 2 [4]; read-out: Ki): 222 nM; inhibition (Cannabinoid receptor 1 [1]; filed as agonist): 47%
CCCCC1(c2cc(O)c3cc(Cc4cccnc4)c(=O)oc3c2)CCCC1 | > 50 | – | – | > 1000 | 19 | Ki (Cannabinoid receptor 2 [4]; read-out: Ki): 310 nM; Emax (Cannabinoid receptor 2 [5]): 82%
CCCCC1(c2cc(O)c3cc(CC)c(=O)oc3c2)CCCC1 | > 50 | – | – | > 1000 | 34 | Ki (Cannabinoid receptor 2 [4]; read-out: Ki): 60.6 nM; Emax (Cannabinoid receptor 2 [5]): 87%
CCCCC1(c2cc(OC)c3cc(Cc4ccccn4)c(=O)oc3c2)CCCCC1 | – | > 1000 | 12 | > 1000 | – | inhibition (Cannabinoid receptor 1 [1]; filed as agonist): 47%
CCCCC1(c2cc(O)c3cc(C)c(=O)oc3c2)CCCCC1 | > 50 | – | – | > 1000 | 19 | Ki (Cannabinoid receptor 2 [4]; read-out: Ki): 106 nM; Emax (Cannabinoid receptor 2 [5]): 66%
CCCCC1(c2cc(OC)c3cc(Cc4ccccn4)c(=O)oc3c2)CCCC1 | – | > 1000 | 20 | > 1000 | 29 | –
CCCCC1(c2cc(O)c3cc(Cc4ccncc4)c(=O)oc3c2)CCCCC1 | 46 | > 1000 | – | > 1000 | 5 | –
CCCCC1(c2cc(O)c3cc(CCC)c(=O)oc3c2)CCCC1 | > 50 | – | – | > 1000 | – | Ki (Cannabinoid receptor 2 [4]; read-out: Ki): 18.6 nM; inhibition (Cannabinoid receptor 1 [1]; filed as agonist): 47%; Emax (Cannabinoid receptor 2 [5]): 91%

Compound | inhibition (Cannabinoid receptor 2 [2]; filed as agonist) [%] | Ki (Cannabinoid receptor 2 [4]; read-out: pKi (converted)) [nM] | inhibition (Cannabinoid receptor 2 [2]) [%] | Ki (Cannabinoid receptor 1 [3]; read-out: pKi (converted)) [nM] | inhibition (Cannabinoid receptor 1 [1]) [%] | other results
CCCCCc1cc(OC)c2cc(Cc3ccncc3)c(=O)oc2c1 | – | > 1000 | 11 | > 1000 | 0 | –
CCCCCc1cc(OC)c2cc(Cc3cccnc3)c(=O)oc2c1 | > 50 | – | – | – | – | Ki (Cannabinoid receptor 1 [3]; read-out: Ki): 171 nM; Ki (Cannabinoid receptor 2 [4]; read-out: Ki): 56.5 nM; inhibition (Cannabinoid receptor 1 [1]; filed as agonist): > 50%; Emax (Cannabinoid receptor 1 [7]; filed as agonist): 40%; Emax (Cannabinoid receptor 2 [5]): 40%
CCCCCCC(C)(C)c1cc(O)c2cc(Cc3ccccc3O)c(=O)oc2c1 | > 50 | – | – | – | – | inhibition (Cannabinoid receptor 1 [1]; filed as agonist): > 50%
CCCCCc1cc(O)c2cc(Cc3ccccn3)c(=O)oc2c1 | – | > 1000 | – | > 1000 | – | –
CCCCc1cc2c(OC)cc(C3(CCCC)CCCC3)cc2oc1=O | – | > 1000 | -1 | > 1000 | 15 | –
CCCCC1(c2cc(O)c3cc(Cc4ccccn4)c(=O)oc3c2)CCCCC1 | > 50 | – | – | > 1000 | -7 | Ki (Cannabinoid receptor 2 [4]; read-out: Ki): 71.9 nM; Emax (Cannabinoid receptor 2 [5]): 68%; EC50 (Cannabinoid receptor 2 [6]): 42 nM
CCCCC(C)(C)c1cc(O)c2cc(Cc3ccccc3C)c(=O)oc2c1 | 41 | > 1000 | – | > 1000 | 30 | –
CCCCC1(c2cc(O)c3cc(Cc4ccccn4)c(=O)oc3c2)CCCC1 | 44 | > 1000 | – | > 1000 | 34 | –
CCCCC1(c2cc(OC)c3cc(-c4ccccc4)c(=O)oc3c2)CCCC1 | – | > 1000 | -8 | > 1000 | 34 | –
CCCCC1(c2cc(OC)c3cc(CCC)c(=O)oc3c2)CCCC1 | – | > 1000 | 38 | > 1000 | 32 | –
CCCCC(C)(C)c1cc(O)c2cc(Cc3ccccc3)c(=O)oc2c1 | – | > 1000 | 24 | > 1000 | 12 | –
CCCCC1(c2cc(O)c3cc(C)c(=O)oc3c2)CCCC1 | 49 | 1000 | – | > 1000 | -10 | –
CCCCCCC(C)(C)c1cc(OC)c2cc(Cc3ccccc3C(F)(F)F)c(=O)oc2c1 | – | > 1000 | 3 | > 1000 | 26 | –
CCCCC1(c2cc(OC)c3cc(CCC)c(=O)oc3c2)CCCCC1 | – | > 1000 | -4 | > 1000 | 18 | –
CCCCCCC(C)(C)c1cc(O)c2cc(Cc3ccccc3)c(=O)oc2c1 | > 50 | – | – | – | – | inhibition (Cannabinoid receptor 1 [1]; filed as agonist): > 50%
CCCCC(C)(C)c1cc(OC)c2cc(Cc3ccccc3)c(=O)oc2c1 | – | > 1000 | 39 | – | – | Ki (Cannabinoid receptor 1 [3]; read-out: Ki): 486 nM; inhibition (Cannabinoid receptor 1 [1]; filed as agonist): > 50%
CCCCC(C)(C)c1cc(OC)c2cc(Cc3ccccc3OC)c(=O)oc2c1 | > 50 | – | – | – | – | Ki (Cannabinoid receptor 1 [3]; read-out: Ki): 196 nM; Ki (Cannabinoid receptor 2 [4]; read-out: Ki): 231 nM; inhibition (Cannabinoid receptor 1 [1]; filed as agonist): > 50%
CCCCC1(c2cc(O)c3cc(CC)c(=O)oc3c2)CCCCC1 | > 50 | – | – | > 1000 | 39 | Ki (Cannabinoid receptor 2 [4]; read-out: Ki): 39.1 nM; Emax (Cannabinoid receptor 2 [5]): 65%
CCCCc1cc2c(OC)cc(C3(CCCC)CCCCC3)cc2oc1=O | – | > 1000 | 2 | > 1000 | – | –
CCCCC1(c2cc(OC)c3cc(Cc4ccncc4)c(=O)oc3c2)CCCC1 | – | > 1000 | 9 | > 1000 | 28 | –
CCCCC1(c2cc(O)c3cc(-c4ccccc4C)c(=O)oc3c2)CCCC1 | 43 | > 1000 | – | > 1000 | 4 | –
CCCCC1(c2cc(OC)c3cc(CC)c(=O)oc3c2)CCCC1 | – | > 1000 | 0 | > 1000 | 33 | –
CCCCC1(c2cc(O)c3cc(-c4ccc(C(F)(F)F)cc4)c(=O)oc3c2)CCCC1 | – | > 1000 | -10 | > 1000 | – | –
CCCCCCC(C)(C)c1cc(O)c2cc(Cc3ccccc3C(F)(F)F)c(=O)oc2c1 | 42 | > 1000 | – | 1000 | – | inhibition (Cannabinoid receptor 1 [1]; filed as agonist): 49%
CCCCC1(c2cc(O)c3cc(CCC)c(=O)oc3c2)CCCCC1 | > 50 | – | – | – | – | Ki (Cannabinoid receptor 1 [3]; read-out: Ki): 159 nM; Ki (Cannabinoid receptor 2 [4]; read-out: Ki): 6.5 nM; inhibition (Cannabinoid receptor 1 [1]; filed as agonist): > 50%; Emax (Cannabinoid receptor 1 [7]): 23%; Emax (Cannabinoid receptor 2 [5]): 62%; EC50 (Cannabinoid receptor 1 [8]): 1120 nM; EC50 (Cannabinoid receptor 2 [6]): 4.51 nM
CCCCC1(c2cc(OC)c3cc(CC)c(=O)oc3c2)CCCCC1 | – | > 1000 | -1 | > 1000 | 6 | –
